ChEMBL document CHEMBL1158128, “Cytotoxic styryl-lactones from the leaves and twigs of Polyalthia crassa” (2006)
Converted amounts (≈) assume the structure as drawn.

Legend:
Conditions in all cases: read-out: ED50 (the source's name)
P388 = test: Cytotoxicity against mouse P388 cells by SRB assay; assay type: functional
In short: (§1)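 Colorimetric cytotoxicity read-out on a panel of cultured mammalian cancer cell lines, run by an earlier published method, with ellipticine as the positive control.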

KB = test: Cytotoxicity against human KB cells by SRB assay; assay type: functional; in short: as §1
Col2 = test: Cytotoxicity against human Col2 cells by SRB assay; assay type: functional; in short: as §1
[1] = Cytotoxicity against human BCA1 cells by SRB assay; assay type: functional; in short: as §1
Lu1 = test: Cytotoxicity against human Lu1 cells by SRB assay; assay type: functional; in short: as §1
[2] = Cytotoxicity against rat ASK cells by SRB assay

| SMILES | EC50 (P388) [µg/mL] | EC50 (KB) [µg/mL] | EC50 (Col2) [µg/mL] | EC50 [1] [µg/mL] | EC50 (Lu1) [µg/mL] | EC50 [2] [µg/mL] |
| --- | --- | --- | --- | --- | --- | --- |
| O=C(/C=C/c1ccccc1)O[C@@H]1[C@H]([C@@H](O)c2ccccc2)O[C@H]2CC(=O)O[C@@H]12 [(+)-CRASSALACTONE B] | 3.8 (≈ 9.99 µM) | > 5 | > 5 | > 5 | > 5 | > 5 |
| COc1c(O)cc2c3c(cc4ccccc4c13)NC2=O [ARISTOLACTAM AII] | 2.7 (≈ 10.2 µM) | > 5 | > 5 | > 5 | > 5 | > 5 |
| O=C1C=C[C@H](OC(=O)/C=C/c2ccccc2)[C@H]([C@H](O)[C@H](O)c2ccccc2)O1 | 0.18 (≈ 0.473 µM) | 1.7 (≈ 4.47 µM) | 1.9 (≈ 4.99 µM) | 0.92 (≈ 2.42 µM) | 1.9 (≈ 4.99 µM) | 1.6 (≈ 4.21 µM) |
| O=C1C=C[C@]2(C[C@H](O)[C@@H](c3ccccc3)O2)O1 | 1.1 (≈ 4.74 µM) | 3.3 (≈ 14.2 µM) | 4 (≈ 17.2 µM) | 3.2 (≈ 13.8 µM) | > 5 | 3.1 (≈ 13.3 µM) |
| Cc1c2ccncc2c(C)c2c1[nH]c1ccccc12 [ELLIPTECINE] | 0.52 (≈ 2.11 µM) | 0.65 (≈ 2.64 µM) | 0.53 (≈ 2.15 µM) | 0.65 (≈ 2.64 µM) | 0.56 (≈ 2.27 µM) | 0.6 (≈ 2.44 µM) |
| O=C1C=C[C@H](OC(=O)/C=C/c2ccccc2)[C@H]([C@H](OC(=O)/C=C/c2ccccc2)[C@H](OC(=O)/C=C/c2ccccc2)c2ccccc2)O1 | 3.1 (≈ 4.84 µM) | > 5 | > 5 | > 5 | > 5 | > 5 |
| O=C(/C=C/c1ccccc1)O[C@H](c1ccccc1)[C@H]1O[C@@H]2CC(=O)O[C@@H]2[C@H]1O [(+)-CRASSALACTONE C] | > 5 | > 5 | > 5 | > 5 | > 5 | > 5 |
